Measured values reported in ChEMBL document CHEMBL5042517, “Discovery, X-ray Crystallography, and Anti-inflammatory Activity of Bromodomain-containing Protein 4 (BRD4) BD1 Inhibitors Targeting a Distinct New Binding Site” (J Med Chem, 2022).
Activity calls are given as the source filed them. No cut-off for these calls is given here.

Experiments:
[1] = test system: Mus musculus; experiment: Antiinflammatory activity in C57BL/6 mouse model of poly(I:C)-induced acute airway inflammation assessed as decrease in RANTES level in BALF at 10 mg/kg, po administered 1 day prior to poly(I:C) stimulation; assay type: functional, organism-based
[2] = target: Bromodomain-containing protein 2 (Homo sapiens, UniProt P25440); experiment: Binding affinity BRD2 BD1 (unknown origin) incubated for 1 hr by TR-FRET assay
Chain of Bromodomain-containing protein 2 (P25440 whole entry): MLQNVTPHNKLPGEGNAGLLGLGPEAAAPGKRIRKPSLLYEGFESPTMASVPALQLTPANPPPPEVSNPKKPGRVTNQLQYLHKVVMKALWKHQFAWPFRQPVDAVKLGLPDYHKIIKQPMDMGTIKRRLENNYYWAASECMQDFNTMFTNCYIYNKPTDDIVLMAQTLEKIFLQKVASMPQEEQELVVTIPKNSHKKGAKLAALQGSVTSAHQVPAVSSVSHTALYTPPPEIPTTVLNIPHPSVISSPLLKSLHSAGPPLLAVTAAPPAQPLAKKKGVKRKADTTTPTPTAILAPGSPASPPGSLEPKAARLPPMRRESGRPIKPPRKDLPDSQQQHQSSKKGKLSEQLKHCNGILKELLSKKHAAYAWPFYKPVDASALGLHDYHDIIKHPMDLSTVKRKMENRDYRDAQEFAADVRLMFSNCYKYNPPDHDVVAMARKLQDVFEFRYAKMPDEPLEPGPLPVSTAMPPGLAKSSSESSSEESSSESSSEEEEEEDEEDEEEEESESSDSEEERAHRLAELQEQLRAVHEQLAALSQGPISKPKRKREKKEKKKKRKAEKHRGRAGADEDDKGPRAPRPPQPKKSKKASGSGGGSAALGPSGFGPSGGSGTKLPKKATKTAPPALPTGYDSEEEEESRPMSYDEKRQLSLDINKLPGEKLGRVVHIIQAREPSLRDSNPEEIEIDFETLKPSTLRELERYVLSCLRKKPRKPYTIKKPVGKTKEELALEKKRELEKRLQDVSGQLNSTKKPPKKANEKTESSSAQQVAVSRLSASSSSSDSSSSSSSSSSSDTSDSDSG
Procedure, shortened: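 Commercial TR-FRET kit with recombinant BRD2 bromodomain. Inhibitor at 0.01 nM–100 μM, 1 h at room temperature. Excitation 340 nm; 670/620 nm emission ratio read with 100 μs delay. IC50 from a four-parameter fit, mean of three runs.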

[3] = target: Bromodomain-containing protein 3 (Homo sapiens, UniProt Q15059); experiment: Binding affinity BRD3 BD2 (unknown origin) incubated for 1 hr by TR-FRET assay
Chain of Bromodomain-containing protein 3 (Q15059 whole entry): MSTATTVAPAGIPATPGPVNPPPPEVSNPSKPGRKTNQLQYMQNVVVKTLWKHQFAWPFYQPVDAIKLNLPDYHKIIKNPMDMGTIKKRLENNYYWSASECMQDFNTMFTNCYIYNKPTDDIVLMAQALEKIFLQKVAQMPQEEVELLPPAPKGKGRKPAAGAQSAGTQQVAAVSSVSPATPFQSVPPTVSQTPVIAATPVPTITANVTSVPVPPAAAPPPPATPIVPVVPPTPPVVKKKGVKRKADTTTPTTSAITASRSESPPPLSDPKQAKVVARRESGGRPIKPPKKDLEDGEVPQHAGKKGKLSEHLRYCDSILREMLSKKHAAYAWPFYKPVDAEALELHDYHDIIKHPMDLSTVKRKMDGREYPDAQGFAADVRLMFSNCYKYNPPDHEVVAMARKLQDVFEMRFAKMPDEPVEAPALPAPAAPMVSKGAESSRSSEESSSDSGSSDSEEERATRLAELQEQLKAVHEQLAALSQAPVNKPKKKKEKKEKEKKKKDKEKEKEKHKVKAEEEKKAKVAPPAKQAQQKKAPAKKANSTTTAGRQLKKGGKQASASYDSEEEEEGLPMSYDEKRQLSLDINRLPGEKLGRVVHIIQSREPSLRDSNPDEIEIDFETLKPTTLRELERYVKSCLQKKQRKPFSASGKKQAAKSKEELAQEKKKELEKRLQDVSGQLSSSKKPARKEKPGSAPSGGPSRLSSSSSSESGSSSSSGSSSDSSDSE

[4] = Cmax in rat at 10 mg/kg, iv; assay type: ADME, organism-based; design: route intravenous, dose 10 mg/kg; details: in vivo
[5] = test system: Mus musculus; experiment: Antiinflammatory activity in C57BL/6 mouse model of poly(I:C)-induced acute airway inflammation assessed as decrease in MCP-1 level in BALF at 10 mg/kg, po administered 1 day prior to poly(I:C) stimulation; assay type: functional, organism-based
[6] = test system: Bromodomain-containing protein 4 (Homo sapiens), O60885 [E151A]
[7] = Cmax in rat at 20 mg/kg, po; assay type: ADME, organism-based; design: route oral, dose 20 mg/kg; details: in vivo
[8] = AUC (0 to t) in rat at 10 mg/kg, iv; assay type: ADME, organism-based; design: dose 10 mg/kg; details: in vivo
[9] = test system: Bromodomain-containing protein 4 (Homo sapiens), O60885 [E151A]; remark: listed apart in the source
[10] = target: Bromodomain testis-specific protein (Homo sapiens, UniProt Q58F21); experiment: Binding affinity BRDT BD1 (unknown origin) incubated for 1 hr by TR-FRET assay
[11] = Half life in rat at 10 mg/kg, iv; assay type: ADME, organism-based; details: in vivo
[12] = test system: Mus musculus; experiment: Antiinflammatory activity in C57BL/6 mouse model of poly(I:C)-induced acute airway inflammation assessed as decrease in KC level in BALF at 10 mg/kg, po administered 1 day prior to poly(I:C) stimulation; assay type: functional, organism-based
[13] = AUC (0 to t) in rat at 20 mg/kg, po; assay type: ADME, organism-based; design: dose 20 mg/kg; details: in vivo
[14] = target: T1, Bromodomain-containing protein 4 (Homo sapiens, UniProt O60885)
[15] = target: T1, Bromodomain-containing protein 4; remark: listed apart in the source
[16] = test system: Mus musculus; experiment: Antiinflammatory activity in C57BL/6 mouse model of poly(I:C)-induced acute airway inflammation assessed as decrease in CIG5 gene expression in lung tissue at 10 mg/kg, po administered 1 day prior to poly(I:C) stimulation; assay type: functional, organism-based
[17] = target: T1, Bromodomain-containing protein 4; remark: listed apart in the source
[18] = Volume of distribution at steady state in rat at 20 mg/kg, po; assay type: ADME, organism-based; details: in vivo
[19] = target: T1, Bromodomain-containing protein 4; remark: listed apart in the source
[20] = test system: Bromodomain-containing protein 4 (Homo sapiens), O60885 [E151A]; remark: listed apart in the source
[21] = target: T1, Bromodomain-containing protein 4; remark: listed apart in the source
[22] = target: CREB-binding protein (Homo sapiens, UniProt Q92793); experiment: Binding affinity CBP (unknown origin) incubated for 1 hr by TR-FRET assay
Chain of CREB-binding protein (Q92793 whole entry): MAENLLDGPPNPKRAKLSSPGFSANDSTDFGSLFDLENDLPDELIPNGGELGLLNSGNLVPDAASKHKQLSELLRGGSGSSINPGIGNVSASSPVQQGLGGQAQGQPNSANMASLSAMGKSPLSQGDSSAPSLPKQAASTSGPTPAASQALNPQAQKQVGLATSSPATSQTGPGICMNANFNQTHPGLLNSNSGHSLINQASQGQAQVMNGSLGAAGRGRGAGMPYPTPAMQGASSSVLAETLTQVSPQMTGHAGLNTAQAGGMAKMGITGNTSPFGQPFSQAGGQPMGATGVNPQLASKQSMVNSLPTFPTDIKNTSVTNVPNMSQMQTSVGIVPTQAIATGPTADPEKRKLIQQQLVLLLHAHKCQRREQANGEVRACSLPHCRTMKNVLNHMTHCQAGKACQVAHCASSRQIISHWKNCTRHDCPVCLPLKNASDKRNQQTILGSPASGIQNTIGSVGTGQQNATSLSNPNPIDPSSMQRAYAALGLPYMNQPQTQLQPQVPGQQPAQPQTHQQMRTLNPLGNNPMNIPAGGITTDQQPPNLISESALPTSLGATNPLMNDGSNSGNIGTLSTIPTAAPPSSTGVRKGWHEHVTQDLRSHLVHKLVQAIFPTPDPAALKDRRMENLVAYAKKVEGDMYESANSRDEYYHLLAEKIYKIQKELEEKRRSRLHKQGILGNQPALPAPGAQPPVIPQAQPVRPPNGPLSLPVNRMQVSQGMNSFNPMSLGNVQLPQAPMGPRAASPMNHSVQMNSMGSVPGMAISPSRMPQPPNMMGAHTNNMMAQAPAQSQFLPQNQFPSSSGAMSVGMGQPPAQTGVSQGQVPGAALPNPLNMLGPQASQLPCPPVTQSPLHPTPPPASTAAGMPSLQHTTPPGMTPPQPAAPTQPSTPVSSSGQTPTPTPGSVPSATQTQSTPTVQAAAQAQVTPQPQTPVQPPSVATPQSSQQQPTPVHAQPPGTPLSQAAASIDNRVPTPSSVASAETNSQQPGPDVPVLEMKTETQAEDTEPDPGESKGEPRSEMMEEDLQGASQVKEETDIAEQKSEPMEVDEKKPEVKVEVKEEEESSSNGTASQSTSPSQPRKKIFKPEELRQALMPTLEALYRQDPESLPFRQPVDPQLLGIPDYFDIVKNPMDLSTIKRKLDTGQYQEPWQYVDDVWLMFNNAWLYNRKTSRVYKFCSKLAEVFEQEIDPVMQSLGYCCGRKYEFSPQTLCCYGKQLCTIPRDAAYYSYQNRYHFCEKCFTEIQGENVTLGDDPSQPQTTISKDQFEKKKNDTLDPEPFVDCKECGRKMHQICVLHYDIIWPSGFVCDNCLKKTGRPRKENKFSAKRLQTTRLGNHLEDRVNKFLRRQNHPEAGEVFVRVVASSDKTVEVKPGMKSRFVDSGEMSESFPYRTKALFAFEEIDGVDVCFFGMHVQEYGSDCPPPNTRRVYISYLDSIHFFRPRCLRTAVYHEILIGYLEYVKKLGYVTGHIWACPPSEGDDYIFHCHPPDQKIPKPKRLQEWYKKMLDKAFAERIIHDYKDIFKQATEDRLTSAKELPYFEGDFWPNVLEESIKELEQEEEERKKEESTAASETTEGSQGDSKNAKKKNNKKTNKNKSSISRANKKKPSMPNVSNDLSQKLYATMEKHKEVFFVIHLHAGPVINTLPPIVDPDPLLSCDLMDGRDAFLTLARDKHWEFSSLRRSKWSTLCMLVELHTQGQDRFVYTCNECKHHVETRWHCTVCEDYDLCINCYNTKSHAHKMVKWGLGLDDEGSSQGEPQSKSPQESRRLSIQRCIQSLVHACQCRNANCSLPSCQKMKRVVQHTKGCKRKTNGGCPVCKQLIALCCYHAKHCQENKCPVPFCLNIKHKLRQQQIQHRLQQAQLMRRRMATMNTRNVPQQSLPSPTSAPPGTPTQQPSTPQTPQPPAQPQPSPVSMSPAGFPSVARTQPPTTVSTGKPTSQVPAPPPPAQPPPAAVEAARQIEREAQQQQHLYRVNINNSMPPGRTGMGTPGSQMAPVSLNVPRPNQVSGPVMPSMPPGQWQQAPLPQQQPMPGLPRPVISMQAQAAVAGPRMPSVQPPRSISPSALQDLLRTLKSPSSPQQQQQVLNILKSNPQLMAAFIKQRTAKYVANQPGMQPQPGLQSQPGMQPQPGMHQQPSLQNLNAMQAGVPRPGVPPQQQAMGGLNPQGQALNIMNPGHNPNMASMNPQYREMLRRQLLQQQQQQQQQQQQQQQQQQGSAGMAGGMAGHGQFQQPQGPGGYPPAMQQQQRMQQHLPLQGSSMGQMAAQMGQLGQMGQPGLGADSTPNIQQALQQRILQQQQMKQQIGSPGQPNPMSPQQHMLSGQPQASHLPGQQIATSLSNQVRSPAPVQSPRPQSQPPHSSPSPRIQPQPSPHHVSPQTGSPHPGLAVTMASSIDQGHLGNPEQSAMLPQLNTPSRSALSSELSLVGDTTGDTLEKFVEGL

[23] = Half life in rat at 20 mg/kg, po; assay type: ADME, organism-based; details: in vivo
[24] = test system: Mus musculus; experiment: Antiinflammatory activity in C57BL/6 mouse model of poly(I:C)-induced acute airway inflammation assessed as decrease in IL-6 level in BALF at 10 mg/kg, po administered 1 day prior to poly(I:C) stimulation; assay type: functional, organism-based

## O=C(Nc1ccc(C(F)(F)F)cc1)Nc1ccc(S(=O)(=O)N2CCC[C@H]2CN2CCOCC2)cc1
[1]
  Activity: inactive
[2]
  IC50: 835 nM
[3]
  IC50: 2000 nM
[4]
  Cmax: 1920 ng/mL
[5]
  Activity: inactive
[6]
  ΔTm: 0.5 °C
[7]
  Cmax: 86.9 ng/mL
[8]
  AUC(0-t): 2170 ng·h/mL
[9]
  ΔTm: 0.9 °C
[10]
  IC50: 2420 nM
[11]
  half-life: 2.5 h
[12]
  Activity: inactive
[13]
  AUC(0-t): 602 ng·h/mL
[14]
  ΔTm: 1.1 °C
[15]
  ΔTm: 4.5 °C
[16]
  Activity: inactive
[17]
  ΔTm: 0.6 °C
[18]
  Vdss: 170 L/kg
[19]
  ΔTm: 0.7 °C
[20]
  ΔTm: 0.4 °C
[21]
  ΔTm: 13.3 °C
[22]
  IC50: > 10000 nM
[23]
  half-life: 3.7 h
[24]
  Activity: inactive
